Data: publication PMC9371903 (Nucleic Acids Research, 2022)

Experiments:
[1] = test system: PML-NBs in IMR90 normal human fibroblasts (control vector or activated RAS); assay: PML-NB formation by anti-PML immunofluorescence; assay type: cell-based; settings: 24h treatment, 5 μM pyrithione
How it was run: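 IMR90 fibroblasts in pyruvate-free DMEM with 10% FBS and 1% penicillin/streptomycin, transduced with retroviral pBABE control or pBABE-RAS-V12. On day 6, plated on coverslips and treated next day for 24 h with vehicle, 5 μM pyrithione or 1 μM TPEN. Cells fixed in 4% PFA, permeabilised with 0.4% Triton X-100 and 0.1 M glycine, then blocked in 3% BSA. Anti-PML (1/250, overnight, 4°C), Alexa 568 secondary, DAPI. PML-NBs per cell and PML-NBs >1 μm counted.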

[2] = molecular target: SUMO1 (residues 2–97 of human SUMO1 with a C52A substitution) (Homo sapiens, UniProt P63165, C52A); assay: ITC binding to SUMO1
[3] = molecular target: ΔN-SUMO1 (residues 17–97 of human SUMO1) (Homo sapiens, UniProt P63165, C52A); assay: ITC binding to ΔN-SUMO1; settings: ΔN-SUMO1, 20 mM Tris–HCl pH 7.4, 25°C
[4] = molecular target: UBC9 (residues 2-158 of human UBC9) (human, UniProt P63279 2-158); assay: ITC
[5] = molecular target: SUMO2 (residues 2-93 of human SUMO2 with a C48A substitution) (human, UniProt P61956 2-93, C48A); assay: ITC
[6] = molecular target: ΔN-SUMO2 (residues 14-93) (human, UniProt P61956 14-93, C48A); assay: ITC
Chain of ΔN-SUMO2 (residues 14-93) (P61956 14-93 C48A): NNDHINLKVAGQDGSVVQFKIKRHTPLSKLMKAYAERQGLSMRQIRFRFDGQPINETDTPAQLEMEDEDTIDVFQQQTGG

Chain of UBC9 (residues 2-158 of human UBC9) (P63279 2-158): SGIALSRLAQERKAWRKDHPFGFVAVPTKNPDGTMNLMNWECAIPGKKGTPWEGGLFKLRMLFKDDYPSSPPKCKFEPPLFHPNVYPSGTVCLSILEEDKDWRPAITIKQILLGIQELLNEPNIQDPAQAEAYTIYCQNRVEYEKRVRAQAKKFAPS
Chain of SUMO2 (residues 2-93 of human SUMO2 with a C48A substitution) (P61956 2-93 C48A): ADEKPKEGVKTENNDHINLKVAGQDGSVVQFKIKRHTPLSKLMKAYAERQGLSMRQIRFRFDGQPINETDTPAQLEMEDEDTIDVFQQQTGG

[O-][n+]1ccccc1S [pyrithione]
formation of PML-NBs ([1]; Ras-expressing (senescent) IMR90 cells): induces significantly the formation of PML-NBs
formation of PML-NBs ([1]; vector-control IMR90 cells): only a marginal increase

UBC9: residues 2–158 of human UBC9; E2 SUMO conjugating enzyme
Kd ([2]; ITC, SUMO1, 20 mM Tris–HCl pH 7.4, 25°C): 29 ± 11 nM
fold stronger binding to SUMO1 in comparison to ΔN-SUMO1 ([2]; ratio of ITC KD values, 20 mM Tris–HCl pH 7.4): roughly 2.5 fold
Kd [3]: 73 ± 15 nM

B1: ΔN-SUMO1 (residues 17-97 of human SUMO1) (domain or fragment, UniProt P63165 17-97, looked up)
chain: KEGEYIKLKVIGQDSSEIHFKVKMTTHLKKLKESYAQRQGVPMNSLRFLFEGQRIADNHTPKELGMEEEDVIEVYQEQTGG
Kd [4]: 73 ± 15 nM

YKTSVATQADPEEIIVLDDDD [Daxx-SIM-2SD (Daxx-SIM with S/D substitutions at positions 737 and 739)]
Kd [5]: 1000 ± 100 nM
Kd [6]: 510 ± 110 nM
